In ChEMBL document CHEMBL4325899, “Synthesis and photocytotoxic activity of [1,2,3]triazolo[4,5-h][1,6]naphthyridines and [1,3]oxazolo[5,4-h][1,6]naphthyridines” (Eur J Med Chem, 2019):
pEC50: −log10 of the molar value.

Columns and labels:
MCF7 [1] = assay: Phototoxicity against human MCF7 cells preincubated for 5 mins followed by compound washout and subsequent UV irradiation at 1.5 J/cm2 for 5 mins measured after 72 hrs by MTT assay; type: functional, cell-based; conditions: MCF7, light or radiation study
Outline: (§1)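 Compounds were diluted in DMSO (0.5% final), applied in triplicate for 5 min, then washed out with PBS. After medium removal, cells were irradiated on ice for 5 min at 365 nm (1.5 J/cm²) and then kept 72 h at 37 °C. Viability was read by MTT at 540 nm and expressed relative to 0.5% DMSO controls given the same treatment. EC50 is the concentration killing 50%, as the mean ± SD of at least three experiments.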

[2] = Dark toxicity against human MCF7 cells preincubated for 5 mins followed by compound washout and measured after 72 hrs by MTT assay; type: cell-based
Outline: (§2)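 Cells were plated and allowed to attach overnight. Compounds were diluted in DMSO (0.5% final), with each concentration in triplicate, and applied for 5 min. Cells were then washed in PBS and given fresh medium. Without irradiation, cells were held 72 h at up to 50 μM. MTT (5 mg/mL stock) was added for 4 h, crystals were dissolved in SDS/HCl overnight, and absorbance was read at 540 nm. CC50 is the concentration killing 50% of cells, taken as the mean of at least three experiments.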

[3] = Phototoxicity index, ratio of CC50 for human MCF10A cells to EC50 for human MCF10A cells under UV irradiation at 1.5 J/cm2; type: cell-based, MCF-10A; conditions: read-out: Ratio CC50/EC50
[4] = Dark toxicity against human A375 cells preincubated for 5 mins followed by compound washout and measured after 72 hrs by MTT assay; type: cell-based, A-375; outline: as §2
A-375 [5] = assay: Phototoxicity against human A375 cells preincubated for 5 mins followed by compound washout and subsequent UV irradiation at 1.5 J/cm2 for 5 mins measured after 72 hrs by MTT assay; type: functional, cell-based; conditions: A-375, light or radiation study; outline: as §1
[6] = Solubility of the compound in DMSO; type: physicochemical
A-375 [7] = assay: Phototoxicity index, ratio of CC50 for human A375 cells to EC50 for human A375 cells under UV irradiation at 1.5 J/cm2
MCF-10A = assay: Phototoxicity against human MCF10A cells preincubated for 5 mins followed by compound washout and subsequent UV irradiation at 1.5 J/cm2 for 5 mins measured after 72 hrs by MTT assay; type: cell-based; conditions: light or radiation study; outline: as §1
[8] = Dark toxicity against human HT-29 cells preincubated for 5 mins followed by compound washout and measured after 72 hrs by MTT assay; type: cell-based; outline: as §2
HT-29 [9] = assay: Phototoxicity against human HT-29 cells preincubated for 5 mins followed by compound washout and subsequent UV irradiation at 1.5 J/cm2 for 5 mins measured after 72 hrs by MTT assay; type: functional, cell-based; conditions: HT-29, light or radiation study; outline: as §1
HT-29 [10] = assay: Phototoxicity index, ratio of CC50 for human HT-29 cells to EC50 for human HT-29 cells under UV irradiation at 1.5 J/cm2
[11] = Selectivity index, ratio of EC50 for human MCF10A cells under UV irradiation at 1.5 J/cm2 to EC50 for human A375 cells under UV irradiation at 1.5 J/cm2; type: toxicity; conditions: MCF10A cells versus A375 cells, read-out: Ratio EC50
Outline: (§3)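 SI is the EC50 under irradiation in non-tumor MCF10A cells divided by the EC50 under irradiation in the tumor line. Both were MTT read-outs 72 h after 1.5 J/cm² at 365 nm.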

[12] = Dark toxicity against human MCF10A cells preincubated for 5 mins followed by compound washout and measured after 72 hrs by MTT assay; type: cell-based, MCF-10A; outline: as §2
[13] = Selectivity index, ratio of EC50 for human MCF10A cells under UV irradiation at 1.5 J/cm2 to EC50 for human HT-29 cells under UV irradiation at 1.5 J/cm2; type: toxicity; conditions: MCF10A cells versus HT-29 cells, read-out: Ratio EC50; outline: as §3
[14] = Selectivity index, ratio of EC50 for human MCF10A cells under UV irradiation at 1.5 J/cm2 to EC50 for human MCF7 cells under UV irradiation at 1.5 J/cm2; type: toxicity; conditions: MCF10A cells versus MCF7 cells, read-out: Ratio EC50; outline: as §3
MCF7 [15] = assay: Phototoxicity index, ratio of CC50 for human MCF7 cells to EC50 for human MCF7 cells under UV irradiation at 1.5 J/cm2
[16] = system: Human immunodeficiency virus 1; assay: Antiviral activity against HIV1 3B infected in human MT4 cells assessed as decrease in viral replication by p24 ELISA; type: functional; conditions: Human immunodeficiency virus 1, 3B, read-out: CIC95

Row | solubility [6] | SMILES | pEC50 (MCF7 [1]) | CC50 at 72 h [2] [µM] | selectivity ratio [3] | CC50 at 72 h [4] [µM] | pEC50 (A-375 [5]) | Ratio CC50/EC50 (A-375 [7]) | pEC50 (MCF-10A) | CC50 at 72 h [8] [µM] | pEC50 (HT-29 [9]) | Ratio CC50/EC50 (HT-29 [10]) | selectivity ratio [11] | CC50 at 72 h [12] [µM] | selectivity ratio [13] | selectivity ratio [14] | Ratio CC50/EC50 (MCF7 [15]) | IC95 [16] [µM]
1 | Soluble | COc1cc(-c2nc3c(nc(C)c4ccc(-c5ccccc5)nc43)o2)cc(OC)c1OC | 5.23 | > 50 | > 11 | > 50 | 5.84 | >35 | 5.36 | > 50 | 6.21 | >81 | 3 | > 50 | 7 | 0.737 | >8 | 
2 | Soluble | Cc1nc2oc(-c3ccccc3)nc2c2[nH]c(=O)ccc12 | < 4.30 | > 50 |  | > 50 | 5.83 | >34 | < 4.30 | > 50 | < 4.30 |  | 34 | > 50 |  |  |  | 
3 | Soluble | COc1ccccc1-c1ccc2c(C)nc3c(nnn3-c3cc(OC)c(OC)c(OC)c3)c2n1 | < 4.30 | > 50 |  | > 50 | < 4.30 |  | < 4.30 | > 50 | < 4.30 |  |  | > 50 |  |  |  | 
4 | Insoluble | COc1ccccc1-c1ccc2c(C)nc3c(nnn3-c3ccccc3)c2n1 |  |  |  |  |  |  |  |  |  |  |  |  |  |  |  | 
5 | Insoluble | COc1ccc(-c2nc3c(nc(C)c4ccc(-c5ccccc5OC)nc43)o2)cc1 |  |  |  |  |  |  |  |  |  |  |  |  |  |  |  | 
6 | Soluble | Cc1ccc2c(C)nc3c(nnn3-c3ccccc3)c2n1 | < 4.30 | > 50 |  | > 50 | < 4.30 |  | < 4.30 | > 50 | < 4.30 |  |  | > 50 |  |  |  | 
7 | Soluble | COc1ccc(-c2nc3c(nc(C)c4ccc(C)nc43)o2)cc1 | < 4.30 | > 50 |  | > 50 | < 4.30 |  | < 4.30 | > 50 | 5.37 | >12 |  | > 50 | > 12 |  |  | 
8 | Soluble | COc1ccc(-n2nnc3c4nc(-c5ccccc5OC)ccc4c(C)nc32)cc1 | < 4.30 | > 50 |  | > 50 | 5.96 | >46 | < 4.30 | > 50 | < 4.30 |  | 46 | > 50 | > 1 | > 1 |  | 
9 |  | O=C(c1cc(Cc2ccccc2)cc(CN2CCCS2(=O)=O)c1)c1ncc2cccnc2c1O |  |  |  |  |  |  |  |  |  |  |  |  |  |  |  | 0.39
10 | Soluble | COc1ccccc1-c1ccc2c(C)nc3oc(-c4ccccc4)nc3c2n1 | 5.88 | > 50 | > 43 | > 50 | 6.20 | >79 | 5.93 | > 50 | 6.71 | >254 | 2 | > 50 | 6 | 0.884 | >38 | 
11 | Soluble | COc1ccc(-c2ccc3c(C)nc4c(nnn4-c4ccccc4)c3n2)cc1 | 4.47 | > 50 | > 505 | > 50 | 5.00 | >5 | 7.00 | > 50 | 7.00 | >508 | 0.009 | > 50 | 1.01 | 0.003 | >1.5 | 
12 | Soluble | Cc1nc2c(nnn2-c2ccccc2)c2nc(-c3ccccc3)ccc12 | < 4.30 | > 50 |  | > 50 | < 4.30 |  | < 4.30 | > 50 | < 4.30 |  |  | > 50 |  |  |  | 
13 | Insoluble | COc1cc(-n2nnc3c4nc(C)ccc4c(C)nc32)cc(OC)c1OC |  |  |  |  |  |  |  |  |  |  |  |  |  |  |  | 
14 | Insoluble | COc1ccc(-c2nc3c(nc(C)c4ccc(=O)[nH]c43)o2)cc1 |  |  |  |  |  |  |  |  |  |  |  |  |  |  |  | 
15 | Soluble | COc1cc(-n2nnc3c4nc(-c5ccccc5)ccc4c(C)nc32)cc(OC)c1OC | < 4.30 | > 50 |  | > 50 | < 4.30 |  | < 4.30 | > 50 | < 4.30 |  |  | > 50 |  |  |  | 
16 | Insoluble | Cc1nc2oc(-c3ccccc3)nc2c2nc(-c3ccccc3)ccc12 |  |  |  |  |  |  |  |  |  |  |  |  |  |  |  | 
17 | Insoluble | COc1ccc(-c2ccc3c(C)nc4oc(-c5ccc(OC)cc5)nc4c3n2)cc1 |  |  |  |  |  |  |  |  |  |  |  |  |  |  |  | 
18 | Soluble | Cc1nc2c(nnn2-c2ccccc2)c2[nH]c(=O)ccc12 | < 4.30 | > 50 |  | > 50 | < 4.30 |  | < 4.30 | > 50 | < 4.30 |  |  | > 50 |  |  |  | 
19 | Insoluble | COc1cc(-n2nnc3c4[nH]c(=O)ccc4c(C)nc32)cc(OC)c1OC |  |  |  |  |  |  |  |  |  |  |  |  |  |  |  | 
20 | Insoluble | COc1ccc(-n2nnc3c4nc(-c5ccccc5)ccc4c(C)nc32)cc1 |  |  |  |  |  |  |  |  |  |  |  |  |  |  |  | 
21 | Insoluble | COc1cc(-c2nc3c(nc(C)c4ccc(=O)[nH]c43)o2)cc(OC)c1OC |  |  |  |  |  |  |  |  |  |  |  |  |  |  |  | 
22 | Insoluble | COc1ccc(-c2ccc3c(C)nc4oc(-c5ccccc5)nc4c3n2)cc1 |  |  |  |  |  |  |  |  |  |  |  |  |  |  |  | 
23 | Soluble | Cc1ccc2c(C)nc3oc(-c4ccccc4)nc3c2n1 | < 4.30 | > 50 |  | > 50 | < 4.30 |  | < 4.30 | > 50 | 5.18 | >8 |  | > 50 | > 8 |  |  | 
24 | Soluble | COc1cc(-c2nc3c(nc(C)c4ccc(C)nc43)o2)cc(OC)c1OC | < 4.30 | > 50 |  | > 50 | < 4.30 |  | < 4.30 | > 50 | < 4.30 |  |  | > 50 |  |  |  | 
25 | Insoluble | COc1ccc(-c2ccc3c(C)nc4oc(-c5cc(OC)c(OC)c(OC)c5)nc4c3n2)cc1 |  |  |  |  |  |  |  |  |  |  |  |  |  |  |  | 
26 | Insoluble | COc1ccc(-c2ccc3c(C)nc4c(nnn4-c4cc(OC)c(OC)c(OC)c4)c3n2)cc1 |  |  |  |  |  |  |  |  |  |  |  |  |  |  |  | 
27 | Soluble | COc1ccc(-c2ccc3c(C)nc4c(nnn4-c4ccc(OC)cc4)c3n2)cc1 | < 4.30 | > 50 |  | > 50 | 6.06 | >57 | < 4.30 | > 50 | 5.76 | >29 | 57 | > 50 | > 29 | > 1 |  | 
28 | Soluble | COc1ccc(-n2nnc3c4[nH]c(=O)ccc4c(C)nc32)cc1 | < 4.30 | > 50 |  | > 50 | < 4.30 |  | < 4.30 | > 50 | < 4.30 |  |  | > 50 |  |  |  | 
29 | Soluble | COc1ccccc1-c1ccc2c(C)nc3oc(-c4cc(OC)c(OC)c(OC)c4)nc3c2n1 | 5.45 | > 50 | > 27 | > 50 | 6.12 | >65 | 5.73 | > 50 | 6.71 | >254 | 2 | > 50 | 9 | 0.527 | >14 | 
